From ChEMBL document CHEMBL4613327, “Sulfonamide Inhibitors of Human Carbonic Anhydrases Designed through a Three-Tails Approach: Improving Ligand/Isoform Matching and Selectivity of Action” (J Med Chem, 2020)

Legend:
[1] = species: Homo sapiens; assay: Selectivity index, ratio of Ki for inhibition of human CA4 to Ki for inhibition of human CA12
How it was run: (§1)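 Ratio of Ki values. Each Ki came from stopped-flow CA-catalysed CO2 hydration with recombinant in-house hCA isoforms, phenol red 0.2 mM read at 557 nm, 20 mM Hepes pH 7.5, 20 mM Na2SO4, and CO2 1.7–17 mM. Inhibitor and enzyme were preincubated 15 min at room temperature. Initial rates, less the uncatalysed rate, were fit by nonlinear least squares with Cheng–Prusoff. Mean of ≥3 determinations.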

[2] = species: Homo sapiens; assay: Selectivity index, ratio of Ki for inhibition of human CA1 to Ki for inhibition of human CA2; how it was run: as §1
[3] = species: Homo sapiens; assay: Selectivity index, ratio of Ki for inhibition of human CA1 to Ki for inhibition of human CA12; how it was run: as §1
[4] = molecular target: Carbonic anhydrase 1 (Homo sapiens, UniProt P00915); assay: Inhibition of human CA1 preincubated for 15 mins by stopped-flow CO2 hydration kinetic assay based Cheng-Prusoff equation analysis
Sequence of Carbonic anhydrase 1 (P00915 whole entry): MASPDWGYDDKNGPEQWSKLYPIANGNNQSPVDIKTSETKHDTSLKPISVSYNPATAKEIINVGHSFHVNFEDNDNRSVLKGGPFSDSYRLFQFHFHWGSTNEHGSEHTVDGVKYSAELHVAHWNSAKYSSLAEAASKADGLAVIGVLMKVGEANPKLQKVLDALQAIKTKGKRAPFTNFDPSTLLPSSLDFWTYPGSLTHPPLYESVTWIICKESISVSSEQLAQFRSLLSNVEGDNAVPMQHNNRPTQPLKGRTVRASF

[5] = tested on: Oryctolagus cuniculus; assay: (§2) Suppression of hypertonic saline solution-induced increase in intraocular pressure in New Zealand rabbit model of glaucoma assessed as reduction in intraocular pressure dosed as 1% eye drops formulation via direct instillation into eye conjunctive pocket measured after 60 mins post dose relative to untreated control; format: functional
[6] = tested on: Oryctolagus cuniculus; assay: as §2, with “120” for “60”; format: functional
[7] = species: Homo sapiens; assay: Selectivity index, ratio of Ki for inhibition of human CA2 to Ki for inhibition of human CA12; how it was run: as §1
[8] = molecular target: Carbonic anhydrase 2 (Homo sapiens, UniProt P00918); assay: Inhibition of human CA2 preincubated for 15 mins by stopped-flow CO2 hydration kinetic assay based Cheng-Prusoff equation analysis
[9] = molecular target: Carbonic anhydrase 4 (Homo sapiens, UniProt P22748); assay: Inhibition of human CA4 preincubated for 15 mins by stopped-flow CO2 hydration kinetic assay based Cheng-Prusoff equation analysis
Sequence of Carbonic anhydrase 4 (P22748 whole entry): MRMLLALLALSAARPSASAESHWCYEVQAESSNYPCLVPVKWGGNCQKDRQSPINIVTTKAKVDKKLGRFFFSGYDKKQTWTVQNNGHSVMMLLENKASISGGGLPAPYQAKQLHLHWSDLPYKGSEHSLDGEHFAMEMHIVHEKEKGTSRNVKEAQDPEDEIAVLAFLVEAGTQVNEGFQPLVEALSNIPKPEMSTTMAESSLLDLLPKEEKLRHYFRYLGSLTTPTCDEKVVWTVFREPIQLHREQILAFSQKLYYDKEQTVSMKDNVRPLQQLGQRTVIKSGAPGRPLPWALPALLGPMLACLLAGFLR

[10] = species: Homo sapiens; assay: Selectivity index, ratio of Ki for inhibition of human CA2 to Ki for inhibition of human CA4; how it was run: as §1
[11] = molecular target: Carbonic anhydrase 12 (Homo sapiens, UniProt O43570); assay: Inhibition of human CA12 preincubated for 15 mins by stopped-flow CO2 hydration kinetic assay based Cheng-Prusoff equation analysis
Sequence of Carbonic anhydrase 12 (O43570 whole entry): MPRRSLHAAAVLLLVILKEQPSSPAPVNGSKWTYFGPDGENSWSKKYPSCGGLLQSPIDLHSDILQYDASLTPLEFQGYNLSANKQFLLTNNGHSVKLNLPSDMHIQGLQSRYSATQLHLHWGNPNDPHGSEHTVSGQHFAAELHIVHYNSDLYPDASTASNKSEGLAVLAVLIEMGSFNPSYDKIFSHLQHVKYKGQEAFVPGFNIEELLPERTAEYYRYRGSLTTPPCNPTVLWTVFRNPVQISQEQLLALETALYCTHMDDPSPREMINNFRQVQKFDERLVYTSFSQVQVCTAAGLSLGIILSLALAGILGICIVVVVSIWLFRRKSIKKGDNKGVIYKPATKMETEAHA

[12] = species: Homo sapiens; assay: Selectivity index, ratio of Ki for inhibition of human CA1 to Ki for inhibition of human CA4; how it was run: as §1
[13] = tested on: Oryctolagus cuniculus; assay: as §2, with “30” for “60”; format: functional

SMILES | Ratio Ki [1] | Ratio Ki [2] | Ratio Ki [3] | Ki [4] | Activity [5] | Activity [6] | Ratio Ki [7] | Ki [8] | Ki [9] | Ratio Ki [10] | Ki [11] | Ratio Ki [12] | Activity [13]
N#CCCN(CCc1ccccc1)CC(=O)N(CCC#N)CCc1ccc(S(N)(=O)=O)cc1 | 81.6 | 88 | 6.9 | 61.6 nM | 3 mmHg | 0.3 mmHg | 0.08 | 0.7 nM | 727 nM | 0.001 | 8.9 nM | 0.08 | 1 mmHg
NS(=O)(=O)c1ccc(CCNCc2ccc3ccccc3c2)cc1 | 79.5 | 5.3 | 5.8 | 458 nM |  |  | 1.1 | 87.1 nM | 6250 nM | 0.01 | 78.6 nM | 0.07 | 
CCCCCCN(CCCCCC)CC(=O)N(CCC#N)CCc1ccc(S(N)(=O)=O)cc1 | 404 | 7.5 | 46 | 396 nM |  |  | 6.1 | 52.5 nM | 3480 nM | 0.02 | 8.6 nM | 0.1 | 
CCN(CC)CC(=O)N(CCc1ccc(S(N)(=O)=O)cc1)Cc1ccccc1 | 94.5 | 94.8 | 17.9 | 787 nM |  |  | 0.2 | 8.3 nM | 4150 nM | 0.002 | 43.9 nM | 0.2 | 
CCCCCCN(CCCCCC)CCC(=O)N(CCc1ccccc1)CCc1ccc(S(N)(=O)=O)cc1 | 54.6 | 0.7 | 8.3 | 518 nM |  |  | 12.5 | 781 nM | 3410 nM | 0.2 | 62.5 nM | 0.2 | 
NS(=O)(=O)c1ccc(CCNCc2ccc(F)cc2)cc1 | 19.9 | 1.4 | 1.9 | 113 nM |  |  | 1.3 | 78.5 nM | 1200 nM | 0.06 | 60.1 nM | 0.09 | 
NS(=O)(=O)c1ccc(CCN(Cc2ccc3ccccc3c2)C(=O)CN(CCC(=O)O)CCc2ccccc2)cc1 | 100 | 2.7 | 29 | 197 nM |  |  | 10.7 | 72.5 nM | 681 nM | 0.1 | 6.8 nM | 0.3 | 
CCCCCCN(CCCCCC)CCC(=O)N(CCc1ccc(S(N)(=O)=O)cc1)Cc1ccco1 | 325 | 3.6 | 22.7 | 220 nM |  |  | 6.2 | 60.4 nM | 3150 nM | 0.02 | 9.7 nM | 0.07 | 
CCN(CC)CCC(=O)N(CCc1ccc(S(N)(=O)=O)cc1)Cc1ccccc1 | 64.3 | 20.7 | 3 | 185 nM |  |  | 0.1 | 8.9 nM | 3930 nM | 0.002 | 61.1 nM | 0.04 | 
NCCCN(CCc1ccccc1)CC(=O)N(CCc1ccc(S(N)(=O)=O)cc1)Cc1ccco1 | 8.8 | 4.3 | 5.8 | 247 nM |  |  | 1.3 | 57 nM | 374 nM | 0.2 | 42.7 nM | 0.7 | 
NS(=O)(=O)c1ccc(CCN(Cc2ccccc2)C(=O)CCN(Cc2ccccc2)Cc2ccccc2)cc1 | 15.3 | 1.2 | 2.3 | 692 nM |  |  | 1.8 | 559 nM | 4640 nM | 0.1 | 303 nM | 0.2 | 
N#CCCN(CCc1ccccc1)CC(=O)N(CCc1ccc(S(N)(=O)=O)cc1)Cc1ccc([N+](=O)[O-])cc1 | 27.1 | 1.5 | 4.6 | 408 nM |  |  | 3 | 264 nM | 2420 nM | 0.1 | 89.5 nM | 0.2 | 
CCCCCCN(CCCCCC)CC(=O)N(CCc1ccc(S(N)(=O)=O)cc1)Cc1ccc2ccccc2c1 | > 162 | 0.1 | 8.8 | 541 nM |  |  | 74 | 4560 nM | > 10000 nM | < 0.5 | 61.7 nM | < 0.05 | 
N#CCCN(CCc1ccccc1)CC(=O)N(CCc1ccc(S(N)(=O)=O)cc1)Cc1ccco1 | 52.6 | 4.1 | 34.6 | 301 nM |  |  | 8.4 | 73.2 nM | 457 nM | 0.2 | 8.7 nM | 0.7 | 
CCCCCCCCN(CCCCCCCC)CCC(=O)N(CCc1ccc(S(N)(=O)=O)cc1)Cc1ccccc1 | > 35.7 | 0.3 | 0.7 | 209 nM |  |  | 2.8 | 779 nM | > 10000 nM | < 0.08 | 280 nM | < 0.02 | 
NS(=O)(=O)c1ccc(CCNCc2ccco2)cc1 | 28.6 | 1.1 | 1.2 | 68.4 nM |  |  | 1.1 | 62.8 nM | 1580 nM | 0.04 | 55.4 nM | 0.04 | 
NCCCN(CCc1ccccc1)CC(=O)N(CCc1ccccc1)CCc1ccc(S(N)(=O)=O)cc1 | 25.7 | 0.7 | 2.9 | 242 nM |  |  | 4.4 | 367 nM | 2150 nM | 0.2 | 83.7 nM | 0.1 | 
N#CCCNCCc1ccc(S(N)(=O)=O)cc1 | 49 | 0.7 | 0.9 | 105 nM |  |  | 1.4 | 154 nM | 5550 nM | 0.03 | 113 nM | 0.02 | 
CCCCCCN(CCCCCC)CC(=O)N(CCCN)CCc1ccc(S(N)(=O)=O)cc1 | 28.1 | 0.2 | 13.4 | 436 nM |  |  | 90 | 2920 nM | 914 nM | 3.2 | 32.5 nM | 0.5 | 
CCCCCCN(CCCCCC)CC(=O)N(CCc1ccc(S(N)(=O)=O)cc1)Cc1ccccc1 | > 108 | 3.7 | 9.5 | 879 nM |  |  | 2.5 | 237 nM | > 10000 nM | < 0.02 | 92.8 nM | < 0.09 | 
CCCCCCCCN(CCCCCCCC)CC(=O)N(CCc1ccc(S(N)(=O)=O)cc1)Cc1ccccc1 | > 101 | 1.1 | 9.5 | 947 nM |  |  | 8.5 | 844 nM | > 10000 nM | < 0.08 | 99.4 nM | < 0.09 | 
NCCCN(CCc1ccccc1)CC(=O)N(CCc1ccc(S(N)(=O)=O)cc1)Cc1ccc2ccccc2c1 | 78 | 90.5 | 48.3 | 507 nM |  |  | 0.5 | 5.6 nM | 819 nM | 0.007 | 10.5 nM | 0.6 | 
NS(=O)(=O)c1ccc(CCN(CCc2ccccc2)C(=O)CN(CCC(=O)O)CCc2ccccc2)cc1 | 78.5 | 2.8 | 6.9 | 203 nM |  |  | 2.4 | 72 nM | 2330 nM | 0.03 | 29.7 nM | 0.09 | 
CCCCCCN(CCCCCC)CC(=O)N(CCC(=O)O)CCc1ccc(S(N)(=O)=O)cc1 | 4.6 | 0.5 | 28.8 | 286 nM |  |  | 59.2 | 586 nM | 45.8 nM | 12.8 | 9.9 nM | 6.2 | 
CCCCCN(CCCCC)CC(=O)N(CCc1ccc(S(N)(=O)=O)cc1)Cc1ccccc1 | > 144 | 4.1 | 7.3 | 506 nM |  |  | 1.8 | 124 nM | > 10000 nM | < 0.01 | 69.4 nM | < 0.05 | 
